Test results published in EPA's CvTdb concentration-time database.

What was measured:
[1] = system: Hamster; test: concentration in plasma after dosing; conditions: dosed: 2,4-Dichlorophenoxyacetic acid, 8.0 mg/kg, oral, Male, Syrian Golden
Summary of the method: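 Concentration-versus-time or amount-versus-time points were compiled from published in vivo toxicokinetic studies and from two structured collections. The studies were found by PubMed searching, classifier screening and manual review. Points were mostly digitised from plot screenshots with WebPlotDigitizer, otherwise copied from tables, and kept in the reported units. Dose, route, subject details and medium were curated by hand from each paper, and sampling and analytical methods follow each source and were often unreported.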

[2] = system: Mouse; test: concentration in plasma after dosing; conditions: 2.5 min; dosed: 2-Hydroxy-4-methoxybenzophenone; 250 mg/kg; oral; Female; B6C3F1
[3] = system: Mouse; test: concentration in plasma after dosing; conditions: 2 h; dosed: 2-Hydroxy-4-methoxybenzophenone; 250 mg/kg; oral; Male; B6C3F1
[4] = system: Mouse; test: concentration in plasma after dosing; conditions: 0.25 h; dosed: 2-Hydroxy-4-methoxybenzophenone; 50 mg/kg; iv; Male; B6C3F1
[5] = system: Rat; test: concentration in plasma after dosing; conditions: dosed: 2-Hydroxy-4-methoxybenzophenone, 250 mg/kg, oral, Female, F344
[6] = system: Mouse; test: concentration in plasma after dosing; conditions: 2.5 min; dosed: 2-Hydroxy-4-methoxybenzophenone; 250 mg/kg; oral; Male; B6C3F1
[7] = system: Mouse; test: concentration in plasma after dosing; conditions: 2 h; dosed: 2-Hydroxy-4-methoxybenzophenone; 250 mg/kg; oral; Male; B6C3F1; remark: listed apart in the source
[8] = system: Mouse; test: concentration in plasma after dosing; conditions: 10 min; dosed: 2-Hydroxy-4-methoxybenzophenone; 50 mg/kg; iv; Male; B6C3F1
[9] = system: Mouse; test: concentration in plasma after dosing; conditions: 0.25 h; dosed: 2-Hydroxy-4-methoxybenzophenone; 500 mg/kg; oral; Female; B6C3F1
[10] = system: Mouse; test: concentration in plasma after dosing; conditions: 2 h; dosed: 2-Hydroxy-4-methoxybenzophenone; 500 mg/kg; oral; Male; B6C3F1
[11] = system: Rat; test: concentration in plasma after dosing; conditions: dosed: 2-Hydroxy-4-methoxybenzophenone, 500 mg/kg, oral, Female, F344
[12] = system: Rat; test: concentration in plasma after dosing; conditions: dosed: Methyleugenol, 37 mg/kg, iv, Male, F344
[13] = system: Rat; test: concentration in liver after dosing; conditions: dosed: Perfluorohexane-1-sulphonic acid – potassium salt, 16 mg/kg, oral
[14] = system: Rat; test: concentration in kidney after dosing; conditions: 24 h; dosed: Perfluorohexane-1-sulphonic acid – potassium salt; 16 mg/kg; oral; Female; Harlan Sprague Dawley
[15] = system: Rat; test: concentration in liver after dosing; conditions: 1200 h; dosed: Perfluorohexane-1-sulphonic acid – potassium salt; 16 mg/kg; oral; Male; Harlan Sprague Dawley
[16] = system: Rat; test: concentration in liver after dosing; conditions: 24 h; dosed: Perfluorohexane-1-sulphonic acid – potassium salt; 16 mg/kg; oral; Female; F344
[17] = system: Rat; test: concentration in liver after dosing; conditions: 3 h; dosed: Perfluorohexane-1-sulphonic acid – potassium salt; 16 mg/kg; oral; Female; F344
[18] = system: Rat; test: concentration in liver after dosing; conditions: 12 h; dosed: Perfluorohexane-1-sulphonic acid – potassium salt; 16 mg/kg; oral; Female; F344
[19] = system: Rat; test: concentration in liver after dosing; conditions: 12 h; dosed: Perfluorohexane-1-sulphonic acid – potassium salt; 16 mg/kg; oral; Female; Harlan Sprague Dawley
[20] = system: Rat; test: concentration in kidney after dosing; conditions: 6 h; dosed: Perfluorohexane-1-sulphonic acid – potassium salt; 16 mg/kg; oral; Female; F344
[21] = system: Rat; test: concentration in plasma after dosing; conditions: 6 h; dosed: Primidone; 80 mg/kg; oral; Female; F344
[22] = system: Rat; test: concentration in plasma after dosing; conditions: 1.5 h; dosed: Primidone; 30 mg/kg; oral; Female; F344
[23] = system: Rat; test: concentration in plasma after dosing; conditions: dosed: Pyridine, 25 mg/kg, oral, Male, F344
[24] = system: Rat; test: concentration in plasma after dosing; conditions: dosed: Pyridine, 5 mg/kg, oral, Male, F344
[25] = system: Rat; test: concentration in plasma after dosing; conditions: 5 min; dosed: alpha-Thujone; 25 mg/kg; oral; Male; Harlan Sprague Dawley
[26] = system: Rat; test: concentration in plasma after dosing; conditions: 10 min; dosed: alpha-Thujone; 25 mg/kg; oral; Male; Harlan Sprague Dawley
[27] = system: Rat; test: concentration in brain after dosing; conditions: 0.5 h; dosed: alpha-Thujone; 25 mg/kg; oral; Female; Harlan Sprague Dawley
[28] = system: Rat; test: concentration in brain after dosing; conditions: 0.5 h; dosed: alpha-Thujone; 50 mg/kg; oral; Female; Harlan Sprague Dawley
[29] = system: Rat; test: concentration in plasma after dosing; conditions: 10 min; dosed: alpha-Thujone; 25 mg/kg; oral; Male; Harlan Sprague Dawley; remark: listed apart in the source
[30] = system: Rat; test: concentration in plasma after dosing; conditions: 0.5 h; dosed: alpha-Thujone; 50 mg/kg; oral; Female; Harlan Sprague Dawley
[31] = system: Rat; test: concentration in brain after dosing; conditions: 3 h; dosed: alpha-Thujone; 25 mg/kg; oral; Male; Harlan Sprague Dawley
[32] = system: Rat; test: concentration in brain after dosing; conditions: 5 min; dosed: alpha-Thujone; 50 mg/kg; oral; Female; Harlan Sprague Dawley
[33] = system: Rat; test: concentration in brain after dosing; conditions: 1.5 h; dosed: alpha-Thujone; 25 mg/kg; oral; Male; Harlan Sprague Dawley
[34] = system: Rat; test: concentration in plasma after dosing; conditions: 5 min; dosed: alpha-Thujone; 25 mg/kg; oral; Male; Harlan Sprague Dawley; remark: listed apart in the source

O=C(O)COc1ccc(Cl)cc1Cl [2,4-Dichlorophenoxyacetic acid]
[1]
Conditions | concentration in plasma [ng/mL]
0.25 h | 4060
0.5 h | 1230
1 h | 1030
2 h | 511
2.5 min | 2380
5 min | 9420

O=C(c1ccccc1)c1ccc(O)cc1O [2,4-Dihydroxybenzophenone]
Conditions | concentration in plasma [ng/mL]
[2] | 53.1
[3] | 266
[4] | 1940
[6] | 92.3
[7] | 338
[8] | 3890
[9] | 2690
[10] | 318

concentration in plasma [ng/mL]
Conditions | 3 h | 10 h | 10 min
[5] | 213 | – | 128
[11] | – | 206 | 116

C=CCc1ccc(OC)c(OC)c1 [Methyleugenol]
[12]
Conditions | concentration in plasma [ng/mL]
0.5 h | 3440
0.75 h | 3090

O=S(=O)([O-])C(F)(F)C(F)(F)C(F)(F)C(F)(F)C(F)(F)C(F)(F)F.[K+] [Perfluorohexane-1-sulphonic acid – potassium salt]
concentration in liver [ng/g], [13]
Conditions | 3 h | 6 h | 12 h | 24 h | 48 h | 96 h | 192 h | 528 h | 1200 h
Female, F344 | 67800 | 62400 | 68600 | 58000 | – | – | 47000 | 27600 | –
Female, Harlan Sprague Dawley | 49500 | 49000 | 33300 | 26100 | 14000 | 6030 | 1460 | – | –
Male, Harlan Sprague Dawley | – | – | – | – | – | – | – | – | 14800

Conditions | concentration in kidney [ng/g] | concentration in liver [ng/g]
[14] | 22700 | –
[15] | – | 10900
[16] | – | 78000
[17] | – | 63900
[18] | – | 75600
[19] | – | 29700
[20] | 36400 | –

CCC1(c2ccccc2)C(=O)NCNC1=O [Primidone]
Conditions | concentration in plasma [ng/mL]
[21] | 43900
[22] | 20600

c1ccncc1 [Pyridine]
concentration in plasma [ng/mL]
Conditions | 0.5 h | 1 h | 6 h | 8 h
[23] | 15300 | – | 15100 | –
[24] | – | 3160 | – | 1170

CC(C)[C@]12CC(=O)[C@H](C)[C@H]1C2 [alpha-Thujone]
Conditions | concentration in brain [ng/g] | concentration in plasma [ng/mL]
[25] | – | 93.4
[26] | – | 464
[27] | 987 | –
[28] | 865 | –
[29] | – | 248
[30] | – | 433
[31] | 130 | –
[32] | 3080 | –
[33] | 592 | –
[34] | – | 1170
